This is an account of results in paper PMC8897028 (Acta Pharmaceutica Sinica. B, 2021).

Common to all, as to format: cell-based, human
Assay [1] concerns HaCaT cells. Put plainly: cell death assay. The conditions noted are these: IAB added with carvacrol 300 μmol/L; 12 h. The method, boiled down: (§1)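 HEK293 cells 12 h after hTRPV3 transfection, or HaCaT cells, were seeded in six-well plates, randomly split into 6 groups, and treated 12 h in culture medium. Cells were detached with 0.25% trypsin (HEK293 1 min; HaCaT 7 min), centrifuged, and stained 30 min in PBS with Hoechst and PI. Five random fields per group were imaged. Death ratio = PI-labelled over Hoechst-labelled nuclei, averaged over five images; n = 4.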

Assay [2] deals with HEK293 cells expressing hTRPV3. Put plainly: cell proliferation MTT assay, HEK293 cells transfected with hTRPV3. The conditions noted are these: IAB at 10 and 100 μmol/L with carvacrol 300 μmol/L, 24 h. The procedure, abridged: (§2)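 hTRPV3-transfected HEK293 or HaCaT cells were plated at 5 × 10^3 per well for 24 h, then exposed 24 h to TRPV3 activator and/or inhibitor in culture medium. MTT (5 mg/mL solution) was added for 4 h. Medium was removed, formazan dissolved in DMSO, and absorbance read at 490 nm.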
In general terms: Formazan colour is commonly taken as a measure of viable cells.

Assay [3] has as its system HEK293 cells expressing hTRPV3. Briefly: cell death assay. The conditions noted are these: 12 h, n = 4. The procedure, abridged: as §1
For assay [4], the system named is HaCaT cells. Put plainly: cell proliferation MTT assay, HaCaT cells. The conditions noted are these: IAB at 10 and 100 μmol/L with carvacrol 300 μmol/L, 24 h. The procedure, abridged: as §2

Consider `O=C(/C=C/c1ccc(O)c(O)c1)O[C@@H]1[C@H](O)C[C@@](O)(C(=O)O)C[C@H]1OC(=O)/C=C/c1ccc(O)c(O)c1` [IAB, isochlorogenic acid B], for which the HaCaT cell death entry with HaCaT cells [1] is listed as “dose-dependent reduction of HaCaT cell death”. For the same compound, the “reversal of overactive TRPV3-induced inhibition of cell proliferation” value (in assay [2]; with HaCaT cells [4]) was “significantly reversed” in each case. For the same compound, the cell death ratio in assay [3] (IAB 10 μmol/L with carvacrol 300 μmol/L) is 11.7 ± 0.9%; in assay [3] (IAB 100 μmol/L with carvacrol 300 μmol/L), 9.9 ± 1.2%.
